Test results from paper PMC10061538 (ACS Omega, 2023).

How the values were obtained:
CYP2A6 [1] = target: T1, CYP2A6 (Homo sapiens, UniProt P11509); test: Cellular CYP2A6 inhibition screening; type: cell-based; details: for inhibition of cellular CYP2A6: flavoring agent at 500 μM
T1 sequence (P11509 1-494): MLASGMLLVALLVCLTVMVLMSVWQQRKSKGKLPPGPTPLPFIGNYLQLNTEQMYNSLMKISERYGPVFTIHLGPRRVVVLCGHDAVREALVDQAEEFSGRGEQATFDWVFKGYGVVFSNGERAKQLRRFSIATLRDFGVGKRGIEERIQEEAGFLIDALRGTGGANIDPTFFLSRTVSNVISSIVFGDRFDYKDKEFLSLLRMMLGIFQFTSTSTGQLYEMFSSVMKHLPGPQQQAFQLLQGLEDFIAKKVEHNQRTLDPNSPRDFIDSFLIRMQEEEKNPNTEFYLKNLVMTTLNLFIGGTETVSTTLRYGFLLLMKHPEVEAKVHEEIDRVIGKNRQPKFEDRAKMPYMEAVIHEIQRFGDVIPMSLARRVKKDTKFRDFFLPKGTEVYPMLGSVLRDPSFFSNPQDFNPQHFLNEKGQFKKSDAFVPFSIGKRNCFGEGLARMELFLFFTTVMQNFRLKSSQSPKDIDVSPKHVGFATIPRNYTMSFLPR

[2] = system: CYP2A6-transduced BEAS-2B cells; test: Cell viability by LDH release; type: cell-based; details: flavoring agent at 500 μM, 2 h total exposure, 50 μM coumarin, Figure S4
Summary of the method: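 CYP2A6-transduced BEAS-2B cells were grown to confluence in KGM and switched to KBM. They were exposed to flavoring agent at 500 μM for 1 h, then coumarin was added to 50 μM, for 2 h total, in triplicate wells. Medium was incubated 30 min with tetrazolium substrate and read at 490 nm absorbance. Maximal LDH was set by lysis buffer.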

CYP2A6 [3] = target: T1, CYP2A6; details: 50 μM tranylcypromine pretreatment 1 h, then 100 μM coumarin 1 h

inhibition of cellular CYP2A6 (CYP2A6 [1])	Compound	IC50 (CYP2A6 [1]) [µM]	mean percent of maximal LDH [2] [%]	fluorescence (7-hydroxycoumarin formation) in CYP2A6-transduced cells (CYP2A6 [3])
near-maximal inhibition	COc1cc(C=O)ccc1O [vanillin]	200	–	–
negligible inhibition	CC(=O)OCCC(C)C [isoamyl acetate]	> 500	–	–
–	O=Cc1ccccc1 [benzaldehyde]	7.6	8.9	–
–	O=C/C=C/c1ccccc1 [cinnamaldehyde, trans-cinnamaldehyde]	7.4	6.6	–
–	Cl.N[C@@H]1C[C@H]1c1ccccc1 (relative stereo) [tranylcypromine, trans-2-Phenylcyclopropylamine hydrochloride]	–	–	strongly reduced
